# UPR CHOP act: apoptotic UPR (CHOP) activation; activation, % at 10 µM; hit rate 0.34% among 330,000; CHO-CHOP luciferase reporter, luminescence; percent of tunicamycin response over DMSO baseline;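 active = at 10 µM dose, activation of 40% or more, normalized to positive control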;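 also: 100% = tunicamycin at 10 µg/mL and 0% = DMSO alone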
#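 measured by = luciferase luminescence | assay system = CHO-CHOP cells, stable luciferase reporter of PERK-eIF2a-CHOP signalling | amount = 500 reporter cells seeded per well | timing = 6 h compound exposure at 37 °C after overnight seeding | controls = positive tunicamycin 10 µg/mL, negative DMSO alone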
# 697 NFkB inh: lowers PMA/ionomycin-induced NF-kB signal in 697 B cells. 697 B-cell NF-kB luciferase reporter, 16 h. inhibition, % at 4 µM. hit rate 0.33% among 330,000. AID 435022; in the data active = inhibition above about 35%
# Jurkat NFkB inh: lowers PMA/ionomycin-induced NF-kB signal in Jurkat cells. PMA/ionomycin-induced NF-kB luciferase reporter, luminescence. inhibition, % at 4 µM. hit rate 0.53% among 330,000. AID 435003; in the data active = inhibition above about 50%
# CHOP inh: inhibitors of CHOP induction in ER stress response | CHO-K1 CHOP-promoter luciferase, tunicamycin-induced, 15-18 h | hit rate 3.8% among 220,000 | inhibition, % at 10 µM | AID 2732;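 active = compounds that reduced the stress-induced luciferase reporter signal by more than about 70% of percent inhibition, limit read from the data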;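 also: 0% = tunicamycin plus vehicle and 100% = wells without tunicamycin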
# XBP1 UPR activ: adaptive UPR (XBP1) activation; CHO-XBP1 luciferase reporter, IRE1-XBP1 UPR activation, luminescence; percent of tunicamycin response, DMSO as zero; AID 463104; hit rate 0.33% among 330,000; activation, % at 20 µM;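 active = versus positive control, 20 µM dose yields 30% or more activation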;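 also: 100% = tunicamycin at 10 µg/mL and 0% = DMSO only wells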
#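 Material: IRE1-XBP1 luciferase reporter CHO line / Quantity: one thousand reporter cells per well / Buffer or medium: F12 with 10% serum / Compound: 20 µM single concentration, DMSO 1% / Times: 6 h treatment, 37 °C / Detection: Steady-Glo luciferase glow luminescence, 10 min after reagent addition / Benchmarks: tunicamycin high, DMSO low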
# Jurkat NFkB conf: inhibitors of the PMA/ionomycin-induced NF-kB reporter in Jurkat cells, retest; shares compounds with Jurkat NFkB inh; Jurkat NF-kB luciferase, 16 h; inhibition, % at 4 µM; hit rate 27% among 2,700;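 active = inhibition reaching about 45% at 4 µM in either replicate, limit read from the data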;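 also: plate controls were PMA/ionomycin stimulated DMSO wells for no effect and unstimulated DMSO wells for full effect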
# 697 NFkB conf: lowers PMA/ionomycin-induced NF-kB signal in 697 B cells | shares compounds with 697 NFkB inh | 697 B-cell NF-kB luciferase, 16 h | inhibition, % at 4 µM | hit rate 35% among 2,000 | AID 449746; in the data active = inhibition mostly above about 28%, no sharp cut-off; inactive = mostly below about 22%
# An asterisk follows results filed as active; i = inactive; / = no result shown. The entries come from a sample that favours hits as a whole.
SMILES,UPR CHOP act,697 NFkB inh,Jurkat NFkB inh,CHOP inh,XBP1 UPR activ,Jurkat NFkB conf,697 NFkB conf
CCN(CC)S(=O)(=O)c1ccc(N/N=C/c2cc(OC)c(OC)cc2OC)nc1,2,-2,3,5,25,/,/
N#CC(c1cccc(Cl)c1)c1ccc2c(C(F)(F)F)cc(C(F)(F)F)nc2n1 (centres undefined),18,66*,58*,102*,2,59*,33*
COc1ccc(/C=C/c2cc(-c3ccc(C)cc3)o[n+]2C)cc1,1,93*,61*,20,0,52*,41*
O=C(CC(Nc1ccccc1Cl)C(=O)OCC(=O)c1cccs1)c1ccccc1 (centres undefined),0,-232,-200,28,2,2,/
O=C(CSc1nnc(-c2cccs2)n1-c1ccccc1)Nc1ccccc1,2,13,-5,34,5,/,/
COc1cc(/C=C/C(=O)OCC(=O)NCCC2=CCCCC2)cc(OC)c1OC,-2,7,14,/,-2,/,/
CC(C)(CC(=O)O)CC(=O)Nc1ccc2c(c1)ncn2CCc1ccccc1,0,11,-1,/,-5,/,/
O=C1N(c2ccccc2)CCN1c1ccccc1,3,-269,-185,/,-4,-111,-180
Cc1ccc(C(=O)N/N=C/c2ccc([N+](=O)[O-])s2)cc1,-9,38*,64*,70*,-11,48*,16
CC(=O)Nc1ccc(S(=O)(=O)N2CCN(c3cc4c(cc3[N+](=O)[O-])n(C)c(=O)n4C)CC2)cc1,0,9,10,9,0,/,/
COc1cc(/C=N/O)ccc1OCc1ccccc1Cl,4,-103,-157,37,9,-76,/
C=CC(=O)Nc1ccc(Nc2nc(NC3CCC(N(C)C)CC3)nc3c2ncn3C(C)C)cc1 (centres undefined),-2,97*,100*,/,-4,97*,80*
COc1ccc(-c2c(C)nc3c(-c4ccsc4)cnn3c2N)cc1,4,-252,-196,/,-4,-76,-165
Cc1cccc(-n2ncc3c(N4CC(C)CC(C)C4)ncnc32)c1 (centres undefined),10,-199,-166,65,1,-107,/
CC(=O)c1cccc(OCc2cc(C(=O)N3C[C@@H](C)O[C@@H](C)C3)no2)c1,6,-42,-35,/,1,/,/
CCOc1cccc(C(=O)Nc2ccc3[nH]ncc3c2)c1,2,-27,-151,/,-4,-63,/
COc1ccccc1NC(CC(=O)c1ccccc1)C(=O)OCC(=O)c1ccc(Br)cc1 (centres undefined),3,-185,-163,-23,1,-60,/
Cc1ccc[n+](CC(=O)/C=C2\N(C)c3ccccc3C2(C)C)c1,2,48*,55*,0,-1,10,1
O=C(Nc1ccc(-c2noc(CCc3ccccc3)n2)cc1)c1ccco1,4,-296,-187,27,-1,-84,-184
Cc1ccc([N+](=O)[O-])cc1S(=O)(=O)Nc1cccc(S(=O)(=O)Nc2ccccc2C(=O)O)c1,2,11,7,/,-1,/,/
COc1cccc(-c2nc(-c3ccccc3)no2)c1,-2,-279,-142,48,-2,/,-270
CCCc1cc(=O)oc2c(CNc3ccc(OCC)cc3)c(O)ccc12,2,-2,-2,/,-1,/,/
COc1ccc(Sc2nc(-c3ccccn3)ncc2OC)cc1,10,6,10,52,14,/,/
CC(C)CC(=O)Nc1c2c(nn1-c1ccc(F)cc1)CS(=O)(=O)C2,0,-2,-11,/,-6,/,/
O=C(Nc1ccc(Cl)c(Cl)c1)Nc1ccccc1C(=O)O,1,i,-136,-18,-2,/,i
SMILES,UPR CHOP act,697 NFkB inh,Jurkat NFkB inh,CHOP inh,XBP1 UPR activ,Jurkat NFkB conf,697 NFkB conf
Nc1nonc1C(=O)NCCNC(=O)c1ccc(Cl)c(Cl)c1,-1,12,-11,/,3,/,/
COc1ccc2cc(-c3cccnc3)ncc2c1,3,-99,-129,/,3,/,/
CCN1C(=O)[C@@H]2[C@@H](c3ccc(SC4CCCCC4)c(OC)c3)N3CCCC[C@@]3(C(=O)OC)[C@@H]2C1=O,0,-1,0,/,-1,/,/
O=[N+]([O-])c1ccc(Cl)c(CN2CCN(c3ncccn3)CC2)c1,2,-11,-1,/,-2,/,/
CC(C(=O)OCC(=O)c1cccc([N+](=O)[O-])c1)N1C(=O)C2C3C=CC(C3)C2C1=O (centres undefined),0,22,16,/,0,/,/
Cc1cc(C(=O)Nc2sc3c(c2C#N)CCCCC3)cs1,2,-179,-186,26,1,-105,/
NC(=O)C1CCN(c2oc(/C=C/c3ccc(F)cc3)nc2S(=O)(=O)c2ccccc2)CC1,3,-13,21,/,5,/,/
Cc1cc(C(=O)COC(=O)c2cccn2C)c(C)n1Cc1ccco1,-3,-305,-133,24,-9,/,-240
CC(C)(C)C(=O)CSc1ncnc2c1cnn2-c1ccccc1,9,-258,-161,-35,1,-94,-194
Cc1cc(/C=C(\C#N)C(=O)Nc2ccccc2F)c(C)[nH]1,5,-128,-191,-3,0,-5,/
O=C(CSc1nnc(-c2cccnc2)o1)Nc1nccs1,-2,-55,-15,/,-3,/,/
CC(C)CCn1cnc2c(sc3nc4c(cc32)CSC(C)(C)C4)c1=O,4,-359,-208,53,-1,-65,-286
CC1CN(c2ncnc3c2cnn3-c2ccc(Cl)cc2)CC(C)O1 (centres undefined),4,-197,-187,38,-2,-71,/
N#CC1(c2ccc(NC(=O)c3ccccc3F)cc2)CCCC1,2,-281,-210,13,-1,-166,-214
NC(=O)c1ccsc1NC(=O)COC(=O)Cc1c[nH]c2ccccc12,2,-3,3,/,-2,/,/
O=C(/C=C/Nc1ccc(F)cc1F)c1cccs1,-5,-364,-168,52,-9,-37,-197
Cc1ccc(C(=O)Nc2ccc(N3CCCCC3)cc2)cc1,3,-161,-176,/,-1,-113,/
CCCCN(C)C(=O)c1cc2cc3ccc(OC)cc3nc2s1,-1,-275,-185,55,-2,-132,-266
O=C1NC(=S)N(C(=O)c2ccc(F)cc2)/C1=C/c1ccccc1,3,-39,-7,67,0,/,/
Cc1cc(Cl)c(S(=O)(=O)N2CCN(c3ccc(F)cc3)CC2)cc1OCC(=O)NC1CCCCC1,1,98*,65*,68,0,75*,92*
O=C(Nc1nc2ccccc2s1)c1ccc(F)cc1,1,-343,-150,26,-3,/,-351
Cc1csc(NC(=O)c2ccc(C)c([N+](=O)[O-])c2)n1,-1,-311,-146,40,-5,/,-243
O=c1[nH]c(CNCc2cccnc2)nc2ccccc12,0,1,3,13,0,/,/
Clc1ccc(-c2nnc(-c3ccccc3Cl)o2)cc1,-1,-203,-194,49,-1,-129,/
CCCNC(=O)C1CC(=O)N(c2ccc(OCc3ccc(Cl)cc3)cc2)C1 (centres undefined),9,-30,-128,/,-6,/,/
O=C(Nc1ccc(Br)cc1)NC1CCCCCCC1,5,-219,-179,/,-3,-81,/
